Marks after values point to notes of the source that are not given here.
How the values were obtained:
[1] = Phase I pharmacokinetics in plasma and CSF, multiple dosing over 14 days; format: in vivo, human; conditions: for AUC0–14: after first dose, geometric mean (% gCV); for Tmax / Cmax: male, human, po
How it was run: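 Healthy males received 5–50 mg orally once daily for 14 days. CSF was collected hourly via lumbar catheter for 14 h after dose 1 and by puncture before the last dose. Plasma was sampled hourly on days 1 and 14, every 24 h on days 2–4 and every 48 h on days 6–12. Drug was measured by validated HPLC-MS/MS with noncompartmental analysis. Steady state was judged from trough plasma concentrations (days 2–14) using pairwise 95% CIs.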

[2] = Compound levels in rat plasma and CSF; format: in vivo; conditions: plasma, po
How it was run: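 Adult male Wistar rats (200–220 g) were given a single oral dose of 0.2, 0.6 or 2 mg/kg in 0.5% Natrosol with 0.01% Tween-80 (n = 8 per group). At 90 min, under s.c. inactin/ketavet anaesthesia, blood and cisterna magna CSF were taken. Plasma was stored at −20°C and CSF at −70°C. Drug was measured by HPLC-MS/MS, and CSF/plasma ratio was derived.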

human GlyT2 = target: T1, human GlyT2 (Homo sapiens, UniProt Q9Y345); test: Inhibition of [3H]-glycine uptake in HEK cells overexpressing human GlyT2; format: cell-based
T1 sequence (Q9Y345 1-797): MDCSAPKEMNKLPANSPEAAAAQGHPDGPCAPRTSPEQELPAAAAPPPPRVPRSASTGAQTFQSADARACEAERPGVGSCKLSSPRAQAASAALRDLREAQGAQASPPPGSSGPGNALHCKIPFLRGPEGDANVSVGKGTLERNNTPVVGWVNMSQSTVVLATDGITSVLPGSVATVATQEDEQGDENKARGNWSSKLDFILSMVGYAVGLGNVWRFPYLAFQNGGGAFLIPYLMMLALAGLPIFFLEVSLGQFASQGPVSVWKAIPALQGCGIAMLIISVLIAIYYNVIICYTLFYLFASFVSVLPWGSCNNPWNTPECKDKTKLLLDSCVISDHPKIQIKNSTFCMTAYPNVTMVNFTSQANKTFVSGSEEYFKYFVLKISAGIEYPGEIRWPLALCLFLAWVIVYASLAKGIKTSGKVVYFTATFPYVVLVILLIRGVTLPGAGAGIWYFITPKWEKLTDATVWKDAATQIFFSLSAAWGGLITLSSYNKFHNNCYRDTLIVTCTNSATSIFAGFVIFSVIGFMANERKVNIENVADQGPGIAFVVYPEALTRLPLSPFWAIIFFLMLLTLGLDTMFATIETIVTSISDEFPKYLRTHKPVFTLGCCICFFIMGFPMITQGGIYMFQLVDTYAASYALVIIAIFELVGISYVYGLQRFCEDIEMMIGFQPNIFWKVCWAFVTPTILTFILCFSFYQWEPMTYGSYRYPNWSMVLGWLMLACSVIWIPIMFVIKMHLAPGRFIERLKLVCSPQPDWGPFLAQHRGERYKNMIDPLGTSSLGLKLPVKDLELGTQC
How it was run: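 HEK cells overexpressing human GlyT2 were grown on scintillating microplates and incubated 20 min with inhibitor at 0.9–3000 nM in HBSS containing 5 mM alanine. Uptake was started with 250 nM [3H]glycine (0.0125 mCi/mL), and counting ran immediately over 57 min. IC50 came from a four-parameter log(inhibitor)-response fit.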

[3] = test system: glycine levels in the rat cerebrospinal fluid (CSF); test: Glycine in rat CSF after single oral dose; format: in vivo; conditions: 90 min
How it was run: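 Male Wistar rats were acclimatised 1 h in the test room, then dosed orally once with vehicle (0.5% Natrosol, 0.01% Tween-80) or 0.2, 0.6 or 2 mg/kg (n = 8 each). After 90 min, CSF was drawn by cisterna magna puncture under anaesthesia and frozen at −70°C. Glycine was quantified by LC-MS/MS. Data are mean ± SEM, compared with vehicle by one-way ANOVA with Dunnett's test.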

GlyT1 = target: T2, GlyT1 (Rattus norvegicus, UniProt P28572); test: Inhibition of [3H]-glycine uptake in rat primary cortical neurons; format: cell-based; conditions: IC50, inhibition of [3H]-glycine uptake, mean
T2 sequence (P28572 1-638): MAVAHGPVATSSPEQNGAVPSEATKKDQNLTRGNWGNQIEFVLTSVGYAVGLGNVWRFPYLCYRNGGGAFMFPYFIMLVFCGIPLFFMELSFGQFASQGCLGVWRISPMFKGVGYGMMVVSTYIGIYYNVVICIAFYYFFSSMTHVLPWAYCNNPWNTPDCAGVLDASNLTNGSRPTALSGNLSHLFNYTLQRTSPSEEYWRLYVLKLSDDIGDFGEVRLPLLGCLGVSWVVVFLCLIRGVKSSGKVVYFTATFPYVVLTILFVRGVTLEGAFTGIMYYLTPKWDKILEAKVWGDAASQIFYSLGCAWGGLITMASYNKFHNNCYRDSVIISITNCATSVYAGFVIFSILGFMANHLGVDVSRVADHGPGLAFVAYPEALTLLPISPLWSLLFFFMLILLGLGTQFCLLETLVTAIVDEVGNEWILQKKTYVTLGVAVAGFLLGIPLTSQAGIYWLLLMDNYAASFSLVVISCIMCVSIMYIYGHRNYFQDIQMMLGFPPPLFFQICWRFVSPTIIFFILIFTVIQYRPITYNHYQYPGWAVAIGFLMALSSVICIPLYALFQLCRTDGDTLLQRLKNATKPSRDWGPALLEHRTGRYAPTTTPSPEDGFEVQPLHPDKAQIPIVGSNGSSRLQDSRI
How it was run: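 Cortical neurons from E18 rats were differentiated in vitro for 7, 11 or 18 days, then run as a scintillating-plate uptake assay: 20 min incubation, inhibitor 0.9–3000 nM in HBSS with 5 mM alanine, and 200 nM [3H]glycine (0.01 mCi/mL) with counting over 57 min. IC50s came from four-parameter fits per experiment and were then averaged.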

With `C[C@@H](Oc1ccc(S(C)(=O)=O)cc1C(=O)N1C[C@@H]2C[C@]2(c2cc(C(F)(F)F)on2)C1)C(F)(F)F` [BI 425809] as the molecule, how does the AUC0–14 ([1]; CSF, 5 mg oral, n = 6) read?
Its AUC0–14 is 0.0299 µM·h.

What about the AUC0–14 ([1]; CSF, 10 mg oral, n = 6) of the same molecule?
The AUC0–14 was 0.0598 µM·h.

What about the “AUC0–14” value ([1]; CSF, 25 mg oral, n = 6) of the same molecule?
The value was 124.0 (27.2) ^e nM.

And the AUC0–14 ([1]; CSF, 50 mg oral, n = 5)?
Its AUC0–14 is 0.26 µM·h.

What about the “Steady state achieved by” value ([1]; healthy volunteers, once daily dosing, trough plasma concentrations) of the same molecule?
Its value is at most 6 days.

What about the Tmax ([1]; CSF) of the same molecule?
Its Tmax is 5 to 8 h.

And the Cmax ([1]; CSF, 5 mg)?
Its Cmax is 2.9 nM.

What about the Tmax ([1]; CSF, 5 mg) of the same molecule?
The Tmax was 8 h.

And the Cmax ([1]; CSF, 10 mg)?
The Cmax was 5.6 nM.

And the Tmax ([1]; CSF, 10 mg)?
The Tmax was 5.5 h.

What about the Cmax ([1]; CSF, 25 mg) of the same molecule?
The Cmax was 12.2 nM.

And the Tmax ([1]; CSF, 25 mg)?
Its Tmax is 6.1 h.

What about the Cmax ([1]; CSF, 50 mg) of the same molecule?
Its Cmax is 25 nM.

What about the Tmax ([1]; CSF, 50 mg) of the same molecule?
The Tmax was 8.1 h.

And the Tmax ([1]; plasma)?
Its Tmax is 3 to 5 h.

And the Cmax ([1]; plasma, 5 mg)?
The Cmax was 42.3 nM.

And the Tmax ([1]; plasma, 5 mg)?
The Tmax was 5 h.

And the Cmax ([1]; plasma, 10 mg)?
The Cmax was 85.6 nM.

And the Tmax ([1]; plasma, 10 mg)?
The Tmax was 4.5 h.

And the Cmax ([1]; plasma, 25 mg)?
The Cmax was 176 nM.

What about the Tmax ([1]; plasma, 25 mg) of the same molecule?
The Tmax was 3 h.

What about the Cmax ([1]; plasma, 50 mg) of the same molecule?
Its Cmax is 328 nM.

And the Tmax ([1]; plasma, 50 mg)?
The Tmax was 5 h.

And the AUC0–14 ([1]; plasma, 5 mg oral, n = 6)?
The AUC0–14 was 0.421 µM·h.

And the AUC0–14 ([1]; plasma, 10 mg oral, n = 6)?
The AUC0–14 was 0.829 µM·h.

What about the “AUC0–14” value ([1]; plasma, 25 mg oral, n = 7) of the same molecule?
The value was 1,840 (24.2) ^d nM.

And the AUC0–14 ([1]; plasma, 50 mg oral, n = 5)?
Its AUC0–14 is 3.3 µM·h.

What about the concentration at 90 min ([2]; 0.2 mg/kg) of the same molecule?
Its concentration at 90 min is 79 nM.

And the concentration at 90 min ([2]; 0.6 mg/kg)?
The concentration at 90 min was 217 nM.

And the concentration at 90 min ([2]; 2 mg/kg)?
Its concentration at 90 min is 723 nM.

What about the IC50 (human GlyT2) of the same molecule?
The IC50 was over 10000 nM.

And the “Increase of glycine CSF levels relative to vehicle” value ([3]; 0.2 mg/kg single oral dose, not significant)?
Its value is 30%.

And the “Increase of glycine CSF levels relative to vehicle” value ([3]; 0.6 mg/kg single oral dose, P < 0.05)?
The value was 61%.

What about the “Increase of glycine CSF levels relative to vehicle” value ([3]; 2 mg/kg single oral dose, P < 0.01) of the same molecule?
The value was 78%.

What about the IC50 (GlyT1) of the same molecule?
Its IC50 is 5.2 ± 1.2 nM.
